Values after ≈ are worked out from the molar mass of the structure shown.
Assays:
Format in all cases: functional
Enterococcus faecalis = assay: Antibacterial activity against vancomycin-susceptible Enterococcus faecalis ATCC 29212 assessed as zone of inhibition by disc diffusion method
Staphylococcus aureus [1] = assay: Antibacterial activity against linezolid-resistant Staphylococcus aureus assessed as bacterial growth inhibition incubated for 20 hrs by broth dilution method
In short: (§1)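 Broth microdilution: 0.5 McFarland suspension from an overnight culture, diluted 1:100 in cation-adjusted Mueller Hinton broth (CAMHB), given serial dilutions of test agent for 20 h at 37 °C. MIC is the lowest concentration with no visible growth.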

Staphylococcus aureus [2] = assay: Antibacterial activity against methicillin-susceptible Staphylococcus aureus ATCC 25923 assessed as zone of inhibition by disc diffusion method
Klebsiella pneumoniae = assay: Antibacterial activity against multidrug-resistant Klebsiella pneumoniae ATCC 700603 assessed as zone of inhibition by disc diffusion method
Bacillus anthracis = assay: Antibacterial activity against Bacillus anthracis Sterne 34F2 assessed as zone of inhibition by disc diffusion method
Staphylococcus aureus [3] = assay: Antibacterial activity against methicillin-susceptible Staphylococcus aureus ATCC 25923 in presence of 10% v/v serum
Staphylococcus aureus [4] = assay: Antibacterial activity against vancomycin-resistant Staphylococcus aureus clinical isolate 10 assessed as bacterial growth inhibition after 20 hrs by broth microdilution assay; in short: as §1
Escherichia coli = assay: Antibacterial activity against beta-lactam resistant Escherichia coli BAA 2326 assessed as zone of inhibition by disc diffusion method
Staphylococcus aureus [5] = assay: Bactericidal activity against vancomycin-intermediate resistant Staphylococcus aureus Mu50 ATCC 700699 assessed as bacterial killing incubated for over night
In short: (§2)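 For MBC, 5 μL from each well was spotted on agar and incubated overnight; MBC is the lowest concentration with no visible growth. Ratio taken as MBC over MIC.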

Staphylococcus aureus [6] = assay: Bactericidal activity against Vancomycin-resistant Staphylococcus aureus HIP11714 assessed as bacterial killing incubated for over night; in short: as §2
Staphylococcus aureus [7] = assay: Antibacterial activity against vancomycin-resistant Staphylococcus aureus HIP11714 assessed as zone of inhibition by disc diffusion method
Staphylococcus aureus [8] = assay: Antibacterial activity against heterogeneous vancomycin-intermediate Staphylococcus aureus Mu3 ATCC 700698 assessed as bacterial growth inhibition incubated for 20 hrs by broth dilution method; in short: as §1
Staphylococcus aureus [9] = assay: Antibacterial activity against methicillin-susceptible Staphylococcus aureus ATCC 25923 in presence of 0.05% v/v albumin
Staphylococcus aureus [10] = assay: Bactericidal activity against methicillin-susceptible Staphylococcus aureus ATCC 25923 assessed as bacterial killing incubated for over night
In short: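 5 μL from each well was spotted on agar and incubated overnight. MBC was taken as the lowest concentration with no visible growth.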

Staphylococcus aureus [11] = assay: Ratio of MBC to MIC against heterogeneous vancomycin-intermediate Staphylococcus aureus Mu3 ATCC 700698; in short: as §2
Staphylococcus aureus [12] = assay: Antibacterial activity against vancomycin-intermediate resistant Staphylococcus aureus Mu50 ATCC 700699 assessed as zone of inhibition by disc diffusion method
Staphylococcus aureus [13] = assay: Antibacterial activity against vancomycin-intermediate Staphylococcus aureus clinical isolate 12 assessed as bacterial growth inhibition after 20 hrs by broth microdilution assay; in short: as §1
Staphylococcus aureus [14] = assay: Antibacterial activity against methicillin-susceptible Staphylococcus aureus ATCC 25923 assessed as bacterial growth inhibition incubated for 20 hrs by broth dilution method; in short: as §1
Staphylococcus aureus [15] = assay: Bactericidal activity against methicillin-resistant Staphylococcus aureus ATCC 43300 assessed as bacterial killing incubated for over night; in short: as §2
Enterococcus faecium = assay: Antibacterial activity against vancomycin-resistant Enterococcus faecium ATCC 700221 assessed as zone of inhibition by disc diffusion method
[16] = test system: Staphylococcus epidermidis; assay: Antibacterial activity against Staphylococcus epidermidis ATCC 14990 assessed as zone of inhibition by disc diffusion method
Staphylococcus aureus [17] = assay: Antibacterial activity against hospital acquired methicillin-resistant Staphylococcus aureus ATCC 43300 assessed as zone of inhibition by disc diffusion method
Staphylococcus aureus [18] = assay: Antibacterial activity against heterogeneous vancomycin-intermediate resistant Staphylococcus aureus Mu3 ATCC 700698 assessed as zone of inhibition by disc diffusion method
Staphylococcus aureus [19] = assay: Ratio of MBC to MIC against vancomycin-intermediate resistant Staphylococcus aureus Mu50 ATCC 700699; in short: as §2
Staphylococcus aureus [20] = assay: Antibacterial activity against vancomycin-resistant Staphylococcus aureus HIP11714 assessed as inhibition of bacterial growth incubated for 20 hrs by broth microdilution method; conditions: HIP11714, 20 h; in short: as §1
Pseudomonas aeruginosa = assay: Antibacterial activity against Pseudomonas aeruginosa ATCC 15422 assessed as zone of inhibition by disc diffusion method
Staphylococcus aureus [21] = assay: Bactericidal activity against heterogeneous vancomycin-intermediate Staphylococcus aureus Mu3 ATCC 700698 assessed as bacterial killing incubated for over night; in short: as §2
Acinetobacter baumannii [22] = assay: Antibacterial activity against Acinetobacter baumannii ATCC 19606 assessed as zone of inhibition by disc diffusion method
Staphylococcus aureus [23] = assay: Antibacterial activity against vancomycin-intermediate resistant Staphylococcus aureus Mu50 ATCC 700699 assessed as bacterial growth inhibition incubated for 20 hrs by broth dilution method; in short: as §1
Enterobacter cloacae = assay: Antibacterial activity against Enterobacter cloacae ATCC 23355 assessed as zone of inhibition by disc diffusion method
Staphylococcus aureus [24] = assay: Antibacterial activity against methicillin-resistant Staphylococcus aureus ATCC 43300 assessed as bacterial growth inhibition incubated for 20 hrs by broth dilution method; in short: as §1
Staphylococcus aureus [25] = assay: Antibacterial activity against community acquired methicillin-resistant Staphylococcus aureus BAA 1747 assessed as zone of inhibition by disc diffusion method
Staphylococcus aureus [26] = assay: Antibacterial activity against methicillin-susceptible Staphylococcus aureus ATCC 25923 in presence of glutathione
In short: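 Broth microdilution MIC: a 0.5 McFarland suspension from overnight culture was diluted 1:100 in cation-adjusted Mueller Hinton broth supplemented with glutathione 100 μM. It was exposed to serial dilutions for 20 h at 37 °C. MIC was taken as the lowest concentration with no visible growth.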

Staphylococcus aureus [27] = assay: Ratio of MBC to MIC against methicillin-susceptible Staphylococcus aureus ATCC 25923; in short: as §2
Acinetobacter baumannii [28] = assay: Antibacterial activity against multidrug-resistant Acinetobacter baumannii BAA 1605 assessed as zone of inhibition by disc diffusion method
Staphylococcus aureus [29] = assay: Antibacterial activity against methicillin-susceptible Staphylococcus aureus ATCC 25923 in presence of 5% v/v serum

SMILES | diameter of the inhibition zone (DIZ) (Enterococcus faecalis) [mm] | MIC (Staphylococcus aureus [1]) [µM] | diameter of the inhibition zone (DIZ) (Staphylococcus aureus [2]) [mm] | diameter of the inhibition zone (DIZ) (Klebsiella pneumoniae) [mm] | diameter of the inhibition zone (DIZ) (Bacillus anthracis) [mm] | MIC50 (Staphylococcus aureus [4]) [µM] | MIC90 (Staphylococcus aureus [4]) [µM] | diameter of the inhibition zone (DIZ) (Escherichia coli) [mm] | diameter of the inhibition zone (DIZ) (Staphylococcus aureus [7]) [mm] | MIC (Staphylococcus aureus [8]) [µM] | diameter of the inhibition zone (DIZ) (Staphylococcus aureus [12]) [mm] | diameter of the inhibition zone (DIZ) (Enterococcus faecium) [mm] | diameter of the inhibition zone (DIZ) [16] [mm] | diameter of the inhibition zone (DIZ) (Staphylococcus aureus [17]) [mm] | diameter of the inhibition zone (DIZ) (Staphylococcus aureus [18]) [mm] | diameter of the inhibition zone (DIZ) (Pseudomonas aeruginosa) [mm] | diameter of the inhibition zone (DIZ) (Acinetobacter baumannii [22]) [mm] | diameter of the inhibition zone (DIZ) (Enterobacter cloacae) [mm] | diameter of the inhibition zone (DIZ) (Staphylococcus aureus [25]) [mm] | diameter of the inhibition zone (DIZ) (Acinetobacter baumannii [28]) [mm] | further results
CCCCCCCCCSSc1ccccn1 | 8 | 25 (≈ 6.74 µg/mL) | 20 | 0 | 25 | 6.25 (≈ 1.68 µg/mL) | 12.5 (≈ 3.37 µg/mL) | 0 | 21 | 6.25 (≈ 1.68 µg/mL) | 30 | 8 | 41 | 22 | 22 | 0 | 0 | 0 | 19 | 0 | MIC (Staphylococcus aureus [3]): 50 µM; MBC (Staphylococcus aureus [5]): 25 µM (≈ 6.74 µg/mL); MBC (Staphylococcus aureus [6]): > 50 µM; MIC (Staphylococcus aureus [9]): 25 µM; MBC (Staphylococcus aureus [10]): > 50 µM; Ratio (Staphylococcus aureus [11]): >8; MIC50 (Staphylococcus aureus [13]): 6.25 µM (≈ 1.68 µg/mL); MIC90 (Staphylococcus aureus [13]): 12.5 µM (≈ 3.37 µg/mL); MIC (Staphylococcus aureus [14]): 12.5 µM (≈ 3.37 µg/mL); MBC (Staphylococcus aureus [15]): > 50 µM; Ratio (Staphylococcus aureus [19]): 16; MIC (Staphylococcus aureus [20]): 12.5 µM (≈ 3.37 µg/mL); MBC (Staphylococcus aureus [21]): > 50 µM; MIC (Staphylococcus aureus [23]): 1.56 µM (≈ 0.42 µg/mL); MIC (Staphylococcus aureus [24]): 6.25 µM (≈ 1.68 µg/mL); MIC (Staphylococcus aureus [26]): 50 µM; Ratio (Staphylococcus aureus [27]): >4; MIC (Staphylococcus aureus [29]): 25 µM
CCCCCCSSc1ccccn1 | 20 | 50 (≈ 11.4 µg/mL) | 47 | 0 | >50 | 50 (≈ 11.4 µg/mL) | 50 (≈ 11.4 µg/mL) | 0 | 46 | 50 (≈ 11.4 µg/mL) | >50 | 13 | >50 | 49 | 45 | 0 | 0 | 8 | 40 | 0 | MIC50 (Staphylococcus aureus [13]): 50 µM (≈ 11.4 µg/mL); MIC90 (Staphylococcus aureus [13]): 50 µM (≈ 11.4 µg/mL); MIC (Staphylococcus aureus [14]): 25 µM (≈ 5.68 µg/mL); MIC (Staphylococcus aureus [20]): 50 µM (≈ 11.4 µg/mL); MIC (Staphylococcus aureus [23]): 25 µM (≈ 5.68 µg/mL); MIC (Staphylococcus aureus [24]): 50 µM (≈ 11.4 µg/mL)
CC(C)CSSc1ccccn1 | 0 | – | 0 | 0 | 50 | – | – | 0 | 0 | – | 0 | 0 | 40 | 0 | 0 | 0 | 0 | 0 | 0 | 0 | –

From ChEMBL document CHEMBL4715813, “Allicin-inspired pyridyl disulfides as antimicrobial agents for multidrug-resistant Staphylococcus aureus” (Eur J Med Chem, 2018)
